Experimental data: ChEMBL document CHEMBL1667771, “The discovery of furo[2,3-c]pyridine-based indanone oximes as potent and selective B-Raf inhibitors” (Bioorg Med Chem Lett, 2011)

Tests used:
Cytochrome P450 3A4 = Cytochrome P450 3A4 (Homo sapiens, UniProt P08684); assay: Inhibition of CYP3A4; type: ADME
[1] = target: T1, Serine/threonine-protein kinase B-raf (Homo sapiens, UniProt P15056, V600E); assay: Inhibition of B-Raf V600E mutant assessed as inhibition of phosphorylated ERK production by cell based assay
Outline: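 Cell-based readout of phospho-ERK production. The IC50 is the average of three experiments.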

[2] = target: T1, Serine/threonine-protein kinase B-raf; assay: Inhibition of B-Raf V600E mutant
Cytochrome P450 2C19 = Cytochrome P450 2C19 (Homo sapiens, UniProt P33261); assay: Inhibition of CYP2C19; type: ADME
Cytochrome P450 1A2 = target: T2, Cytochrome P450 1A2 (Homo sapiens, UniProt P05177); assay: Inhibition of CYP1A2; type: ADME
T2 sequence (P05177 whole entry): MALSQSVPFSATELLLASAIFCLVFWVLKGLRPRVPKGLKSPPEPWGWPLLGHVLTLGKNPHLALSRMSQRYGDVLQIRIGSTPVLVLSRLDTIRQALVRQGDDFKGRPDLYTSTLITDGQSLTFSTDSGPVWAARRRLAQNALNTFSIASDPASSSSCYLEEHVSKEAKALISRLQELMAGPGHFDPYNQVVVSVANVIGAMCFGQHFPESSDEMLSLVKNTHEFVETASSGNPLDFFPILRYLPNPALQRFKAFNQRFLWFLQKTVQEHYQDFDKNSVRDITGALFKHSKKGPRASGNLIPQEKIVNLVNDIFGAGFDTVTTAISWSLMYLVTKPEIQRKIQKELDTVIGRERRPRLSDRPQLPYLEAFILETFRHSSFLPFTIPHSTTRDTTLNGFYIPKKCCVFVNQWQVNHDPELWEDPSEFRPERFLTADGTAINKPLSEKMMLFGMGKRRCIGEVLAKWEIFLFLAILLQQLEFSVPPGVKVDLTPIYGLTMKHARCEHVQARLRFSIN

[3] = Permeability of the compound across human Caco2 cells; type: ADME, cell-based; conditions: caco-2, read-out: permeability
Outline: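 Caco-2 permeability is reported as a class: low (<2 × 10^-6 cm/s), medium (2–8 × 10^-6 cm/s), high (>8 × 10^-6 cm/s).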

[4] = Aqueous solubility of the compound at pH 6.5; type: physicochemical
Caco-2 = assay: Permeability ratio of the compound across human Caco2 cells; type: ADME, cell-based

T1 sequence (P15056 2-766 V600E limits assumed): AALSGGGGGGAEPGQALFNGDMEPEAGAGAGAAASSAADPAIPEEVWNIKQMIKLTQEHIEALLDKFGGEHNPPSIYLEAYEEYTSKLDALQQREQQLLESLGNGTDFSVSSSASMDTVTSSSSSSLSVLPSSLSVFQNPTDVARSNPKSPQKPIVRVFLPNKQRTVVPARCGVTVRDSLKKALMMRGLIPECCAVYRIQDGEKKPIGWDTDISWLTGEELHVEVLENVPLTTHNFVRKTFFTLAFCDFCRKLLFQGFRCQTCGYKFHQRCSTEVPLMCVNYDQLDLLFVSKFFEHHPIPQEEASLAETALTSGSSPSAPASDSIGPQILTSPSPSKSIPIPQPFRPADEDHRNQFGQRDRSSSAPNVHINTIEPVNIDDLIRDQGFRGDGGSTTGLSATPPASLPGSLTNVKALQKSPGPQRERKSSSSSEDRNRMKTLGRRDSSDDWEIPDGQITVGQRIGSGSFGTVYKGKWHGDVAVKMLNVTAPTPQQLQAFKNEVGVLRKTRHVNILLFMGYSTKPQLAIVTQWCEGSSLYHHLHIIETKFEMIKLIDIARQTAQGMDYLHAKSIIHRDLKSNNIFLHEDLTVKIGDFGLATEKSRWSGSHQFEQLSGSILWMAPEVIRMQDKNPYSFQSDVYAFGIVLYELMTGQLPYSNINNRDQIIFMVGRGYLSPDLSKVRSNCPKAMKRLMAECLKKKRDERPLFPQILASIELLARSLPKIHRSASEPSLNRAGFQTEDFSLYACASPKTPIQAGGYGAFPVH
Chain of Cytochrome P450 3A4 (P08684 whole entry): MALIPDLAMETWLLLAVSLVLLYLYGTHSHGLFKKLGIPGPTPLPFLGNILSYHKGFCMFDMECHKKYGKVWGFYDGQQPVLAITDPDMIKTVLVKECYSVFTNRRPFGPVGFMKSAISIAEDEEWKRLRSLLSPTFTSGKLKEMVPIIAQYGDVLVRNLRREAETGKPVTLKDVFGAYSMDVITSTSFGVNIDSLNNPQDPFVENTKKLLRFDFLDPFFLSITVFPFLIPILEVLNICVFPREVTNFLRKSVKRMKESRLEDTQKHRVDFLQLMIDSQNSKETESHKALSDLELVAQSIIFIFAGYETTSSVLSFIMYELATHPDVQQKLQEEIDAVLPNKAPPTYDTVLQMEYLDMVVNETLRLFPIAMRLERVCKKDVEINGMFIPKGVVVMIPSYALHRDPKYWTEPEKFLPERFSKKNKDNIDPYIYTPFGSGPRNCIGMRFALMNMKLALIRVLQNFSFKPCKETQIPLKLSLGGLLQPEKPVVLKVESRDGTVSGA
Chain of Cytochrome P450 2C19 (P33261 whole entry): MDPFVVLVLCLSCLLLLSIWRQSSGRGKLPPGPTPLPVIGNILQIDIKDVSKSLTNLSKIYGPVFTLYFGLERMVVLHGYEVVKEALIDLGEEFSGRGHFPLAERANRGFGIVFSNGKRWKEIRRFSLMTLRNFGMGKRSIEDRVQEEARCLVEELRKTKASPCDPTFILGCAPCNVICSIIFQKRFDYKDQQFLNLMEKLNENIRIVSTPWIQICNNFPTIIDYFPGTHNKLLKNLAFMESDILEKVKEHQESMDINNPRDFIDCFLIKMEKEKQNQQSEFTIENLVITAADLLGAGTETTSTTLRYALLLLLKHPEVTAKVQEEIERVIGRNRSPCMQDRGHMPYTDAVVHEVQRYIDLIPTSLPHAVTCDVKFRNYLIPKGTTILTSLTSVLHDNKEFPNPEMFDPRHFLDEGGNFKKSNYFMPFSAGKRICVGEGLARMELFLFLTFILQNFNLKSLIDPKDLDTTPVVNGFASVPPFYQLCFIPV

| IC50 [1] [nM] | IC50 [2] [nM] | Compound | also measured |
| --- | --- | --- | --- |
| 30 | < 2 | CCOC(=O)c1oc2cnccc2c1Nc1ccc2c(c1)CC/C2=N/O | IC50 (Cytochrome P450 3A4): 8300 nM; IC50 (Cytochrome P450 2C19): 1180 nM; IC50 (Cytochrome P450 1A2): > 25000 nM |
| 76000 | 570 | Clc1ccc(Nc2c(-c3ccccc3)nc3cnccn23)cc1 |  |
| 19000 | 35 | O/N=C1/CCc2cc(Nc3c(-c4ccccc4)nc4cnccn34)ccc21 |  |
| 16000 | 47 | O/N=C1/CCc2cc(Nc3c(-c4cccnc4)nc4cnccn34)ccc21 |  |
| 5800 | 40 | CN(C)C(=O)c1sc2cnccc2c1Nc1ccc2c(c1)CC/C2=N/O |  |
| 7300 | 32 | O/N=C1/CCc2cc(Nc3csc4cnccc34)ccc21 |  |
| 1500 | 3 | O/N=C1/CCc2cc(Nc3c(-c4ccccc4)sc4cnccc34)ccc21 |  |
| 340 | 5 | CN(C)C(=O)c1oc2cnccc2c1Nc1ccc2c(c1)CC/C2=N\O |  |
| 40 | 2 | CN(C)CCNC(=O)c1oc2cnccc2c1Nc1ccc2c(c1)CC/C2=N\O | Papp [3]: > 8 ×10⁻⁶ cm/s; solubility [4]: > 1000 µg/mL; Ratio (Caco-2): 0.9 |
| 365 | < 2 | Cc1cc(-c2oc3cnccc3c2Nc2ccc3c(c2)CC/C3=N\O)no1 |  |

The next lines start with the compound.

| Compound | IC50 [1] [nM] | IC50 [2] [nM] | also measured |
| --- | --- | --- | --- |
| NCc1ccc(Nc2c(-c3ccccc3)nc3cnccn23)cc1 |  | 1400 |  |
| Cc1nc2cnccn2c1Nc1ccc(Cl)cc1 |  | 1200 |  |
| CCOC(=O)c1nc2cnccn2c1Nc1ccc2c(c1)CC/C2=N\O | 3100 | 16 |  |
| O/N=C1/CCc2cc(Nc3c(-c4ccco4)nc4cnccn34)ccc21 | 1400 | 4 |  |
| CCOC(=O)c1sc2cnccc2c1Nc1ccc2c(c1)CC/C2=N/O | 280 | 3 | IC50 (Cytochrome P450 3A4): 50 nM; IC50 (Cytochrome P450 2C19): 129 nM; IC50 (Cytochrome P450 1A2): 616 nM |
| CN(C)CCNC(=O)c1sc2cnccc2c1Nc1ccc2c(c1)CC/C2=N/O | 8200 | 52 |  |
| O/N=C1/CCc2cc(Nc3c(-c4cccnc4)sc4cnccc34)ccc21 | 170 | 3 |  |
| CCCC(=O)c1sc2cnccc2c1Nc1ccc2c(c1)CC/C2=N/O | 140 | < 2 |  |
| Cc1ccc(-c2oc3cnccc3c2Nc2ccc3c(c2)CC/C3=N\O)cc1 | 2000 | 3 |  |
| O/N=C1\CCc2cc(Nc3c(-c4ccccn4)oc4cnccc34)ccc21 | 150 | < 2 |  |
| O/N=C1/CCc2cc(Nc3c(-c4cccnc4)oc4cnccc34)ccc21 | 960 | < 2 |  |
| O/N=C1\CCc2cc(Nc3c(-c4ncccn4)oc4cnccc34)ccc21 | 5 | 0.2 | Papp [3]: > 8 ×10⁻⁶ cm/s; Ratio (Caco-2): 0.9 |
| Oc1cc(-c2nc(-c3ccccc3)[nH]c2-c2ccncc2)ccc1Cl |  | 10 |  |
